For one assay, the system named is Serratia marcescens. Nature of the assay: Antibacterial activity against Serratia marcescens Guilpin 759 after 24 hrs by agar dilution method. Format: functional. Put shortly: (§1)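 MIC by microplate titration in agar medium (agar dilution). Compounds dissolved in DMSO. Incubation at 37° for 24 h (the 24 h/37° conditions are stated for the bioguiding agar diffusion test against S. aureus 209 P).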

The test system of assay [1] is Staphylococcus aureus. Nature of the assay: Antibacterial activity against Staphylococcus aureus V. de G. 26109 after 24 hrs by agar dilution method. Format: functional. In a few lines: as §1
A general note: In agar dilution the substance is mixed into plates at graded concentrations.

Assay [2] has as its system Nucleic Acid. Nature of the assay: Induction of phiX174 replicative form 1 template DNA cleavage at 48 ug after 1 hr by propidium iodide staining. The class given is nucleic-acid assay. In a few lines:
(§2)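 Reaction at pH 7.5, 15 µl final, with 50 mM sodium cacodylate, 100 ng ΦX174 RF I DNA and CuSO4 120 µM plus sample (24 or 48 µg). Incubated 1 h at 25°, stopped with EDTA. Run on 0.8% agarose at 80 V for 1.5 h in Tris-borate pH 8.0. Stained with propidium iodide 0.5 µg/ml; form II DNA scored.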

Assay [3] deals with Streptococcus pneumoniae. Nature of the assay: Antibacterial activity against Streptococcus pneumoniae 6254.013 after 24 hrs by agar dilution method. Format: functional. In a few lines:
as §1

In assay [4] the test system is Escherichia coli. Nature of the assay: Antibacterial activity against Escherichia coli NIHJ-JC2 after 24 hrs by agar dilution method. Format: functional. In a few lines:
as §1

For the next assay, the system named is Enterococcus faecalis. Nature of the assay: Antibacterial activity against Enterococcus faecalis ATCC 29212 after 24 hrs by agar dilution method. Format: functional. The settings on record: ATCC 29212, 24 h. Put shortly:
as §1

The test system of assay [5] is Streptococcus pneumoniae. Nature of the assay: Antibacterial activity against Streptococcus pneumoniae 6176-23F after 24 hrs by agar dilution method. The class given is functional. In a few lines:
as §1

For the next assay, the system named is Klebsiella pneumoniae. Nature of the assay: Antibacterial activity against Klebsiella pneumoniae IP 7824 caroli after 24 hrs by agar dilution method. The class given is functional. In a few lines:
as §1

Assay [6] relates to Staphylococcus aureus. Nature of the assay: Antibacterial activity against Staphylococcus aureus Duc after 24 hrs by agar dilution method. Format: functional. In a few lines:
as §1

The next assay has as its system Streptococcus. Nature of the assay: Antibacterial activity against Streptococcus A Dig 7 after 24 hrs by agar dilution method. Format: functional. Put shortly: as §1
Another assay concerns Salmonella typhimurium. Nature of the assay: Antibacterial activity against Salmonella Typhimurium IPL after 24 hrs by agar dilution method. The class given is functional, Salmonella enterica subsp. enterica serovar Typhimurium. Particulars: Salmonella enterica. Put shortly: as §1
For assay [7], the system named is Staphylococcus aureus. Nature of the assay: Antibacterial activity against Staphylococcus aureus IP 8203 after 24 hrs by agar dilution method. Format: functional. Put shortly: as §1
The subject of assay [8] is Escherichia coli. Nature of the assay: Antibacterial activity against Escherichia coli V 2019 after 24 hrs by agar dilution method. Format: functional. In a few lines:
as §1

The test system of another assay is Klebsiella aerogenes. Nature of the assay: Antibacterial activity against Enterobacter aerogenes HM12 after 24 hrs by agar dilution method. The class given is functional. Put shortly: as §1
Assay [9] concerns Staphylococcus aureus. Nature of the assay: Antibacterial activity against Staphylococcus aureus Duchaussoy after 24 hrs by agar dilution method. The class given is functional. Put shortly:
as §1

The subject of assay [10] is Streptococcus pneumoniae. Nature of the assay: Antibacterial activity against Streptococcus pneumoniae 4314-03 after 24 hrs by agar dilution method. The class given is functional. Put shortly:
as §1

Assay [11] has as its system Staphylococcus aureus. Nature of the assay: Antibacterial activity against Staphylococcus aureus 209P ATCC 6538 after 24 hrs by agar dilution method. The class given is functional. Put shortly: as §1
The test system of a further assay is Pseudomonas aeruginosa. Nature of the assay: Antibacterial activity against Pseudomonas aeruginosa IPA 237 after 24 hrs by agar dilution method. Format: functional. Put shortly: as §1
Assay [12] deals with Staphylococcus aureus. Nature of the assay: Antibacterial activity against Staphylococcus aureus ATCC 25923 after 24 hrs by agar dilution method. Format: functional. Particulars: ATCC 25923, 24 h. Put shortly:
as §1

A further assay deals with Enterococcus faecium. Nature of the assay: Antibacterial activity against Enterococcus faecium ATCC 19581 after 24 hrs by agar dilution method. The class given is functional. The settings on record: ATCC 19581, 24 h. In a few lines:
as §1

The subject of assay [13] is Nucleic Acid. Nature of the assay: Induction of phiX174 replicative form 1 template DNA cleavage at 24 ug after 1 hr by propidium iodide staining. The class given is nucleic-acid assay. Put shortly:
as §2

Data on 2 compounds can be found in ChEMBL document CHEMBL1147377, “Knerachelins A and B, antibacterial phenylacylphenols from Knema furfuracea” (1993).

≈ marks a conversion by molar mass, not a printed value. Calls of active or inactive are those of the source. The rule behind the calls is not given here. Where only a bound is given, the exact number is not on record here.

Broadly, the MIC is the lowest concentration that inhibits growth of the organism. As to `COc1cc(O)c(C(=O)CCCCc2ccccc2)c(O)c1` [KNERACHELIN A], the MIC against Serratia marcescens was more than 128 µg/mL; in the assay with Staphylococcus aureus [1], 8 µg/mL (≈ 26.6 µM); in the assay on Streptococcus pneumoniae [3] it was 8 µg/mL (≈ 26.6 µM); in the assay with Escherichia coli [4], more than 128 µg/mL; with Enterococcus faecalis, 32 µg/mL (≈ 107 µM); against Streptococcus pneumoniae [5] it was 8 µg/mL (≈ 26.6 µM). Besides, the minimum inhibitory concentration (MIC) in the assay on Klebsiella pneumoniae is more than 128 µg/mL; in the assay with Staphylococcus aureus [6] it was 8 µg/mL (≈ 26.6 µM); in the assay on Streptococcus it was 8 µg/mL (≈ 26.6 µM); against Salmonella typhimurium, more than 128 µg/mL; against Staphylococcus aureus [7], 8 µg/mL (≈ 26.6 µM); in the assay with Escherichia coli [8], more than 128 µg/mL. The minimum inhibitory concentration (MIC) was more than 128 µg/mL in the assay on Klebsiella aerogenes; 8 µg/mL (≈ 26.6 µM) against Staphylococcus aureus [9]; 8 µg/mL (≈ 26.6 µM) against Streptococcus pneumoniae [10]; 8 µg/mL (≈ 26.6 µM) in the assay on Staphylococcus aureus [11]; more than 128 µg/mL in the assay on Pseudomonas aeruginosa; 8 µg/mL (≈ 26.6 µM) in the assay on Staphylococcus aureus [12]. Besides, in the assay with Enterococcus faecium, the MIC stood at 32 µg/mL (≈ 107 µM). The outcome in the assay on Nucleic Acid [2] was inactive.
Regarding `O=C(CCCCc1ccccc1)c1c(O)cccc1O` [KNERACHELIN B], the minimum inhibitory concentration (MIC) against Serratia marcescens was more than 128 µg/mL; against Staphylococcus aureus [1] it was 4 µg/mL (≈ 14.8 µM); against Streptococcus pneumoniae [3], 8 µg/mL (≈ 29.6 µM); in the assay with Escherichia coli [4], more than 128 µg/mL; in the assay with Enterococcus faecalis, 16 µg/mL (≈ 59.2 µM); in the assay on Streptococcus pneumoniae [5] it was 8 µg/mL (≈ 29.6 µM). Further, the MIC was more than 128 µg/mL against Klebsiella pneumoniae; 4 µg/mL (≈ 14.8 µM) with Staphylococcus aureus [6]; 4 µg/mL (≈ 14.8 µM) against Streptococcus; more than 128 µg/mL with Salmonella typhimurium; 4 µg/mL (≈ 14.8 µM) in the assay with Staphylococcus aureus [7]; more than 128 µg/mL against Escherichia coli [8]. The MIC against Klebsiella aerogenes was more than 128 µg/mL; against Staphylococcus aureus [9], 4 µg/mL (≈ 14.8 µM); against Streptococcus pneumoniae [10], 8 µg/mL (≈ 29.6 µM); against Staphylococcus aureus [11], 4 µg/mL (≈ 14.8 µM); with Pseudomonas aeruginosa it was more than 128 µg/mL; in the assay on Staphylococcus aureus [12] it was 4 µg/mL (≈ 14.8 µM). Also, the minimum inhibitory concentration (MIC) against Enterococcus faecium turned out to be 16 µg/mL (≈ 59.2 µM). Moreover, the result in the assay on Nucleic Acid [13] was inactive.
